Measured values: PMC7181426 (Clinical Drug Investigation, 2020)
“And” between values parts separate entries of the source, which are not always exact repeats. Equal values may be shown once. Marks after values point to notes of the source that are not given here.

What was measured:
[1] = test system: peripheral lymphocyte subsets; test: Peripheral lymphocyte subsets by flow cytometry, multiple-dose study; format: in vivo, human; details: 100 mg, 72 h after twice-daily dosing on day 7
[2] = Safety: treatment-emergent adverse events, single-dose study; format: in vivo, human
Procedure, shortened: (§1)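 Adverse events were monitored throughout the study in subjects randomized 3:1 to test compound or placebo. Single-dose subjects were discharged on day 3 and returned on day 7; twice-daily subjects were discharged on day 10 and returned on day 13. Events were coded by System Organ Class and preferred term (MedDRA 12.1). The investigator assessed relatedness and graded severity as mild, moderate or severe.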

[3] = Safety: treatment-emergent adverse events, multiple-dose study; format: in vivo, human; details: for Alanine aminotransferase increased / Any TEAE / Aspartate aminotransferase increased / Blood creatinine phosphokinase increased / Diarrhea / Feeling abnormal / Headache / Hot flush / Malaise / Neutrophil count decreased / Rash / White blood cell count increased: Japanese
Procedure, shortened: as §1

[4] = cited from earlier work
[5] = test system: SULT2A1, nicotinamide N-methyltransferase; details: cited from earlier work
[6] = Caucasian, single dose 20 mg (n = 6)
[7] = Caucasian, single dose 60 mg (n = 6)
[8] = Caucasian, single dose 200 mg (n = 6)
[9] = Japanese, single dose 20 mg (n = 6)
[10] = Japanese, single dose 60 mg (n = 6)
[11] = Japanese, single dose 200 mg (n = 6)
[12] = single- and multiple-dose studies

With `NC(=O)c1cnc2[nH]ccc2c1N[C@@H]1[C@@H]2CC3C[C@H]1C[C@@](O)(C3)C2` [peficitinib, Peficitinib] the “largest change: decrease in the subset of CD3+, CD45RA+ and total naïve cells” value [1] was 7.50%, the “Any TEAE” value [2, 6] was 0 n (%) and the Blood potassium increased [2, 6] was 0 n (%). The Diarrhea [2, 6] was 0 n (%), the “White blood cell count increased” value [2, 6] was 0 n (%) and the “Any TEAE” value [2, 7] was 1 (16.7) n (%). For the same molecule, the Blood potassium increased [2, 7] was 0 n (%), the Diarrhea [2, 7] was 1 (16.7)^b n (%) and the “White blood cell count increased” value [2, 7] was 0 n (%). For the same molecule, the “Any TEAE” value [2, 8] was 0 n (%), the Blood potassium increased [2, 8] was 0 n (%) and the Diarrhea [2, 8] was 0 n (%). For the same molecule, the “White blood cell count increased” value [2, 8] was 0 n (%), the “Any TEAE” value [2, 9] was 1 (16.7) n (%) and the Blood potassium increased [2, 9] was 1 (16.7)^b n (%). For the same molecule, the Diarrhea [2, 9] was 0 n (%), the “White blood cell count increased” value [2, 9] was 0 n (%) and the “Any TEAE” value [2, 10] was 2 (33.3) n (%). For the same molecule, the Blood potassium increased [2, 10] was 0 n (%), the Diarrhea [2, 10] was 0 n (%) and the “White blood cell count increased” value [2, 10] was 2 (33.3) n (%). The “Any TEAE” value [2, 11] was 1 (16.7) n (%), the Blood potassium increased [2, 11] was 0 n (%) and the Diarrhea [2, 11] was 0 n (%). For the same molecule, the “White blood cell count increased” value [2, 11] was 1 (16.7) n (%), the Alanine aminotransferase increased ([3]; 10 mg bid for 7 days (n = 6)) was 1 (16.7)^b n (%) and the “Any TEAE” value ([3]; 10 mg bid for 7 days (n = 6)) was 2 (33.3) n (%). For the same molecule, the Aspartate aminotransferase increased ([3]; 10 mg bid for 7 days (n = 6)) was 1 (16.7)^b n (%), the “Blood creatinine phosphokinase increased” value ([3]; 10 mg bid for 7 days (n = 6)) was 1 (16.7)^b n (%) and the Diarrhea ([3]; 10 mg bid for 7 days (n = 6)) was 0 n (%). For the same molecule, the Feeling abnormal ([3]; 10 mg bid for 7 days (n = 6)) was 1 (16.7)^b n (%), the Headache ([3]; 10 mg bid for 7 days (n = 6)) was 1 (16.7)^b n (%) and the Hot flush ([3]; 10 mg bid for 7 days (n = 6)) was 1 (16.7)^b n (%). The Malaise ([3]; 10 mg bid for 7 days (n = 6)) was 0 n (%), the Neutrophil count decreased ([3]; 10 mg bid for 7 days (n = 6)) was 0 n (%) and the Rash ([3]; 10 mg bid for 7 days (n = 6)) was 0 n (%). For the same molecule, the “White blood cell count increased” value ([3]; 10 mg bid for 7 days (n = 6)) was 1 (16.7)^b n (%), the Alanine aminotransferase increased ([3]; 30 mg bid for 7 days (n = 6)) was 0 n (%) and the “Any TEAE” value ([3]; 30 mg bid for 7 days (n = 6)) was 3 (50.0) n (%). The Aspartate aminotransferase increased ([3]; 30 mg bid for 7 days (n = 6)) was 0 n (%), the “Blood creatinine phosphokinase increased” value ([3]; 30 mg bid for 7 days (n = 6)) was 0 n (%) and the Diarrhea ([3]; 30 mg bid for 7 days (n = 6)) was 1 (16.7)^b n (%). The Feeling abnormal ([3]; 30 mg bid for 7 days (n = 6)) was 0 n (%), the Headache ([3]; 30 mg bid for 7 days (n = 6)) was 0 n (%) and the Hot flush ([3]; 30 mg bid for 7 days (n = 6)) was 0 n (%). The Malaise ([3]; 30 mg bid for 7 days (n = 6)) was 0 n (%), the Neutrophil count decreased ([3]; 30 mg bid for 7 days (n = 6)) was 0 n (%) and the Rash ([3]; 30 mg bid for 7 days (n = 6)) was 1 (16.7)^b n (%). For the same molecule, the “White blood cell count increased” value ([3]; 30 mg bid for 7 days (n = 6)) was 2 (33.3)^d n (%), the Alanine aminotransferase increased ([3]; 100 mg bid for 7 days (n = 6)) was 1 (16.7)^b n (%) and the “Any TEAE” value ([3]; 100 mg bid for 7 days (n = 6)) was 4 (66.7) n (%). The Aspartate aminotransferase increased ([3]; 100 mg bid for 7 days (n = 6)) was 0 n (%), the “Blood creatinine phosphokinase increased” value ([3]; 100 mg bid for 7 days (n = 6)) was 0 n (%) and the Diarrhea ([3]; 100 mg bid for 7 days (n = 6)) was 0 n (%). For the same molecule, the Feeling abnormal ([3]; 100 mg bid for 7 days (n = 6)) was 0 n (%), the Headache ([3]; 100 mg bid for 7 days (n = 6)) was 0 n (%) and the Hot flush ([3]; 100 mg bid for 7 days (n = 6)) was 0 n (%). The Malaise ([3]; 100 mg bid for 7 days (n = 6)) was 0 n (%), the Neutrophil count decreased ([3]; 100 mg bid for 7 days (n = 6)) was 3 n (%) and 3 (50.0)^b n (%) and the Rash ([3]; 100 mg bid for 7 days (n = 6)) was 0 n (%). For the same molecule, the “White blood cell count increased” value ([3]; 100 mg bid for 7 days (n = 6)) was 0 n (%), the tolerability ([3]; doses up to 200 mg daily for 7 days, healthy Japanese subjects) was “well tolerated” and the “serious TEAEs or TEAEs resulting in discontinuation” value [3, 12] was “no serious TEAEs or TEAEs resulting in discontinuation”. For the same molecule, the “severity of TEAEs” value [3, 12] was “mild”, the “Neutrophil counts recovered by” value ([3]; three subjects receiving 100 mg twice daily) was no more than 8 days and the median tmax ([4]; healthy, fasted, mainly Caucasian men, 3–30 mg ref 11) was 1 h. The “attainment of steady-state plasma levels by” value ([4]; multiple twice-daily dosing (30–200 mg twice daily), USA ref 11) was no more than 3 days, the “cumulative amounts excreted unchanged in urine, range” value ([4]; primarily Caucasian population in the USA, single oral doses of 30–200 mg ref 11) was 3.9 to 22.1 mg and the metabolizing enzymes [5] was “metabolized by the sulfotransferase (SULT) isoenzyme, SULT2A1, and the methyltransferase isoenzyme, nicotinamide N-methyltransferase”.
